A selection: hits, their analogues and other compounds. The true share with any hit is near 1.5%.
APJ antag – blocks the human apelin receptor APJ | CHO-K1 APJ beta-arrestin complementation, luminescence | inhibition, % at 20 µM | P35414 | hit rate 0.32% among 330,000;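 active means inhibition above about 40% at 20 µM, limit read from the data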;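 further: cells challenged with 10 nM apelin-13 agonist together with compound; plate controls were apelin-13 plus DMSO wells for no effect and DMSO wells lacking apelin-13 for full effect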
CCR6 antag – CCR6 (human) receptor antagonism. hit rate 0.49% among 340,000. inhibition, % at 20 µM. P51684. CHO-K1 CCR6 PathHunter beta-arrestin, luminescence, CCL20-stimulated;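 active means compounds whose inhibition of the agonist-driven luminescence signal at 20 µM reaches about 50%, limit read from the data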;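 further: cells stimulated with CCL20 at 14 nM final; plate controls were DMSO with CCL20 for no effect and DMSO without agonist for full effect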
CXCR6 inh – blocks human CXCR6 beta-arrestin recruitment; CHO-K1 PathHunter CXCR6 beta-arrestin, luminescence; inhibition, % at 20 µM; hit rate 0.36% among 360,000; AID 602244; in the data active means inhibition above about 34%, passing the limit was not always enough;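 further: antagonist mode with CXCL16 agonist at 10 nM final; 0% = 10 nM CXCL16 with DMSO and 100% = unstimulated wells without agonist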
Target sequence (O00574 whole entry, looked up): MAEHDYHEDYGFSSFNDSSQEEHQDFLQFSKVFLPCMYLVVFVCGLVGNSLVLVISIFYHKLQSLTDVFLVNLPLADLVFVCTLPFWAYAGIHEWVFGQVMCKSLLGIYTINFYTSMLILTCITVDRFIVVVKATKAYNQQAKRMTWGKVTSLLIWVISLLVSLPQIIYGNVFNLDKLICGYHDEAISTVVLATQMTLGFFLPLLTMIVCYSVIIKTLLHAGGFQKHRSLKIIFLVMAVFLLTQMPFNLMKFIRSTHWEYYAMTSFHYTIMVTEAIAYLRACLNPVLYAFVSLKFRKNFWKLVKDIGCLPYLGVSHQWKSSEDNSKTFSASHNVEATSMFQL
APJ agonist – agonists of human APJ apelin receptor; CHO-K1 APJ PathHunter beta-arrestin, luminescence; 0% DMSO wells, 100% apelin; activation, % at 20 µM; hit rate 0.11% among 330,000; P35414; AID 2520;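 active means activation more than six SD over the plate average, tested at 20 µM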;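 further: 0% = DMSO alone and 100% = apelin-13 at 10 nM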
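Material: engineered CHO-K1 APJ arrestin reporter cells; amount: 1000 CHO-K1 reporter cells seeded per well; incubation: compound stimulation 90 min at 25 °C, detection 60 min; signal: luminescent beta-gal fragment complementation, chemiluminescent substrate; read-out basis: APJ agonist activity; controls: DMSO-only wells as negative, 10 nM Apelin-13 as positive control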
EBI2 antag – antagonists of human EBI2 receptor; P32249; EBI2 beta-arrestin recruitment, luminescence, 7a,25-OHC stimulated; inhibition, % at 5 µM; hit rate 0.81% among 360,000; in the data active means inhibition above about 38%;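 further: enzyme fragment complementation signal reports receptor beta-arrestin coupling in cells; 0% = agonist plus DMSO wells and 100% = wells without agonist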
EBI2 antag conf – confirmation of human EBI2 receptor antagonists. EBI2 beta-arrestin luminescence, 7a,25-OHC antagonism. hit rate 29% among 2,400. shares compounds with EBI2 antag. AID 651997. inhibition, % at 5 µM;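 active means inhibition of at least 50%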
EBI2 ag – activates EBI2, counter-screen for EBI2 antagonists | 2,400 tested, under 10 active | EBI2-expressing cells, agonist mode, luminescence, 60 min; 0% vehicle, 100% 7α,25-dihydroxycholesterol control | activation, % at 5 µM | shares compounds with EBI2 antag;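 active means activation of at least 50%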
bGal counter – counter-screen for EBI2 antagonists: E. coli beta-galactosidase inhibition. shares compounds with EBI2 antag. purified beta-galactosidase, luminescent Galacton Star, 15 min. inhibition, % at 5 µM. hit rate 1% among 2,400. AID 652176;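 active means replicate-average signal at least 3 plate SD below neutral wells, shown as high inhibition, flagging enzyme-inhibiting false positives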;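 further: 0% = DMSO wells with enzyme and 100% = wells lacking enzyme; higher means stronger loss of beta-gal luminescence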
Numbers without * were called inactive; / = no result shown.

SMILES	APJ antag	CCR6 antag	CXCR6 inh	APJ agonist	EBI2 antag	EBI2 antag conf	EBI2 ag	bGal counter
O=C(N/N=C/c1cccc(OCc2ccccc2)c1)c1ccc(Br)cc1	-14	2	-9	0	36*	23	1	6
OC(COc1ccc(Br)cc1)Cn1ccnc1 (centres undefined)	2	4	4	-2	7	/	/	/
Cc1[nH]c2ccc(C(=O)N3CCN(c4ccccn4)CC3)cc2c1C	11	13	2	3	41*	39	1	8
COc1cccc(-c2cc3nc(-c4ccccc4)cc(N4CCCC(O)C4)n3n2)c1 (centres undefined)	-7	1	-4	-1	47*	23	0	-14
Cc1cc(C)c(S(=O)(=O)/N=C2\C=C(NS(=O)(=O)c3ccccc3)C(=O)c3ccccc32)c(C)c1	29	38	31	-5	9	/	/	/
CCCc1nc2ccc(NC(=O)c3cccs3)cc2c(=O)n1Cc1ccc(Cl)cc1	6	-9	2	-2	43*	20	3	6
CN(c1ccccc1)S(=O)(=O)c1cccc(C(=O)Nc2nn[nH]n2)c1	0	17	5	-4	9	/	/	/
O=C(CSc1ccc(Cl)cc1)N1CCC(c2nc3ccccc3s2)CC1	-30	5	0	-3	82*	66*	1	-8
COc1ccc(S(=O)(=O)N2CCN(C(=O)NCc3ccc(C)cc3)CC2)cc1	10	2	5	-1	77*	60*	2	0
Cc1cccc(C(=O)N2CCN(c3ccc([N+](=O)[O-])c(N4CCOCC4)c3)CC2)c1	11	-5	-3	0	13	/	/	/
O=C(NCCC1=CCCCC1)C(=O)NCC(c1ccco1)N1CCN(c2ccccc2)CC1 (centres undefined)	2	15	2	-1	11	/	/	/
C=CCC1(CC=C)CCCN1C(=O)C1CCC(=O)N(CCc2ccccc2)C1 (centres undefined)	17	10	-2	14	46*	36	-1	-17
O=C(/C=C/c1ccc(F)cc1)N1CCN(c2ccccn2)CC1	4	12	-9	-4	91*	81*	1	1
CC1CCCN(c2ccc(C(=O)Nc3ccc4c(c3)OCO4)cc2[N+](=O)[O-])C1 (centres undefined)	19	32	15	-1	46*	34	1	8
CCOC(=O)c1ccc(S(=O)(=O)N2CCN(C(=O)c3cc(=O)c4ccccc4o3)CC2)cc1	1	11	8	-3	60*	27	0	7
COc1ccc(CCNC(=O)CSc2nn(-c3ccccc3)c(=S)s2)cc1	12	19	12	-5	3	/	/	/
c1ccc(-c2cn(-c3ccccc3)c3ncnc(NCCCN4CCOCC4)c23)cc1	13	10	8	0	62*	18	-1	-10
CCCCSc1ncnc2c1ncn2C1CCCCO1 (centres undefined)	/	8	-5	/	-14	/	/	/
O=C(CN(Cc1ccccc1Cl)C(=O)c1csnn1)NCc1ccccc1	18	17	7	0	3	/	/	/
COc1ccc(-c2cn(Cc3ccc(C(=O)NCc4ccc(C)cc4)cc3)c(C(C)N)n2)cc1 (centres undefined)	9	-10	8	-2	54*	5	1	-2
O=C(COc1ccc(Br)cc1)Nc1ccc(S(=O)(=O)Nc2ccccn2)cc1	-7	3	2	2	43*	25	-1	-10
CC1(C(=O)Nc2ccc3[nH]ncc3c2)CCN1C(=O)C/C=C/c1ccccc1 (centres undefined)	/	/	-1	/	21	/	/	/
c1ccc(COc2ncnc3c2ncn3CCCNCc2ccc3c(c2)OCO3)cc1	/	12	3	/	-10	/	/	/
COc1ccc(C(=O)N2CCC(O)(c3ccc(Cl)cc3)CC2)cc1OC	-15	3	-2	3	52*	44	2	1
COc1ccc(CN(C)C[C@@H]2OCc3cnnn3CCCC(=O)N([C@H](C)CO)C[C@H]2C)cc1	/	/	5	/	-4	/	/	/
SMILES	APJ antag	CCR6 antag	CXCR6 inh	APJ agonist	EBI2 antag	EBI2 antag conf	EBI2 ag	bGal counter
COc1ccc(CCn2c(C)ccc2C)cc1OC	9	/	/	1	/	/	/	/
CC(C)CC(N)c1csc(Nc2ccc(C(F)(F)F)cn2)n1 (centres undefined)	/	/	-9	/	-11	/	/	/
O=C(O)c1cc2cc(Cl)ccc2[nH]1	/	-10	7	/	1	/	/	/
O=C(Nc1cccc(F)c1)C1CCN(C(=O)c2ccc(Br)cc2)CC1	-2	17	2	-3	45*	21	-2	-8
COc1cc2c(cc1OC)C(c1cccc([N+](=O)[O-])c1)NC(=O)C2 (centres undefined)	0	7	7	0	-2	/	/	/
COc1ccc(OC)c(S(=O)(=O)N2CCN(CC(O)COc3ccc(C#N)cc3)CC2)c1 (centres undefined)	7	-11	-10	0	45*	6	0	11
COc1ccc(OCC(O)CNC(=O)c2ccc(Br)cc2)cc1 (centres undefined)	-13	21	3	-2	53*	36	1	9
COc1ccc(/C=C/C(=O)N2CCC(c3ccccc3)C2)cc1 (centres undefined)	-9	8	1	-2	70*	55*	0	-13
O=C(OCc1nnc(-c2ccc([N+](=O)[O-])cc2)o1)C1CCN(C(=O)c2ccc(F)cc2)CC1	-87	5	-4	1	-2	/	/	/
CCCOc1ccc(C2=CC(=O)C[C@H](c3ccc(OC)cc3)C2)cc1	7	10	8	-6	67*	35	0	-13
CCOC(=O)c1cnc(SCC(=O)Nc2cc(C(F)(F)F)ccc2N2CCOCC2)nc1N	2	31	-12	1	85*	86*	3	5
O=C(c1ccc(-n2cncn2)c([N+](=O)[O-])c1)N1CCN(S(=O)(=O)c2ccc(F)c(F)c2)CC1	-8	-20	2	15	0	/	/	/
O=C1NN(c2cccc(Br)c2)C(=O)/C1=C\c1ccc(O)cc1	23	27	3	-7	2	/	/	/
O=C(NCCS(=O)(=O)N1CCN(c2ccccc2)CC1)C1CCCC1	10	4	5	-5	-8	/	/	/
Cc1c(C(=O)N/N=C/c2ccccn2)nnn1-c1nonc1N	-4	3	4	1	-7	/	/	/
COCCNC(=S)N/N=C(\C)c1ccc(Cl)c(Cl)c1	11	15	1	-4	2	/	/	/
O=C(Nc1ccc(Nc2ccccc2)cc1)c1ccc(Cl)c([N+](=O)[O-])c1	4	22	9	0	5	/	/	/
Cc1cc(C(=O)OCC(=O)c2ccc(Cl)c([N+](=O)[O-])c2)c2cccc(C)c2n1	11	45	26	-5	3	/	/	/

Source: PubChem BioAssay
